Results collected from several papers.
Protocols differ between the studies behind these lines.
Cell line: A2780
Read-out: cell growth or viability

| SMILES | assay | conditions | endpoint | result |
| --- | --- | --- | --- | --- |
| Cc1ccc2ccc3ccc(C)nc3c2n1.[C-]#[N+]c1ccc(C)cc1.[C-]#[O+].[C-]#[O+].[C-]#[O+].[Re+] | MTT | 24 h | EC50 | 1400 nM |
| CC[C@@H]1C=CC(=O)O[C@@H]1C[C@@H](O)[C@H](C)[C@H](O)[C@@H](C)Cc1ccc(F)cc1 | MTT | 48 h | GI50 | 29.7 nM |
| COc1ccc(C(=O)O[C@@H]2CN3Cc4c(cc5c(c4OC)OCO5)[C@@]24C=C[C@H](OC)C[C@@H]34)cc1 | WST-1 | – | IC50 | > 10000 nM |
| CC[C@@H]1C=CC(=O)O[C@@H]1C[C@@H](OC)[C@H](C)[C@H](OC)[C@@H](C)Cc1ccc(F)cc1 | MTT | 48 h | GI50 | 1930 nM |
| Nc1ccn([C@@H]2O[C@H](CO)[C@@H](O)C2(F)F)c(=O)n1 | CCK-8 | 72 h | IC50 | 4.7 nM |
| Cc1[nH]c2ccccc2c1CCNCc1ccc(/C=C/C(=O)NO)cc1 | crystal violet | 48 h | IC50 | 3.9 nM |
| CC(=O)O[C@H]1C(=O)[C@@]2(C)[C@H]([C@H](OC(=O)c3ccccc3)[C@]3(O)C[C@H](OC(=O)[C@H](O)[C@@H](NC(=O)c4ccccc4)c4ccccc4)C(C)=C1C3(C)C)[C@]1(OC(C)=O)CO[C@@H]1C[C@@H]2O | fluorescence | 72 h | IC50 | 0.26 nM |
| CC(C)C(=O)Nc1ccc([N+](=O)[O-])c(C(F)(F)F)c1 | CCK-8 | 48 h | IC50 | > 50000 nM |
| CCOc1cc(OCC)cc(C(=O)O[C@@H]2CN3Cc4c(cc5c(c4OC)OCO5)[C@@]24C=C[C@H](OC)C[C@@H]34)c1 | WST-1 | – | IC50 | 7800 nM |
